According to ChEMBL document CHEMBL3091412, “Discovery of an irreversible HCV NS5B polymerase inhibitor” (Bioorg Med Chem Lett, 2013):

How the values were obtained:
[1] = Ratio of drug uptake in brain to plasma of Sprague-Dawley rat at 10 mg/kg, po; type: ADME, organism-based; set-up: dose 10 mg/kg, route oral; settings: read-out: BPR
Outline: (§1)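 Crystalline sodium salt given orally at 10 mg/kg to fasted male Sprague Dawley rats. Liver and brain uptake were measured and reported as the mean tissue-to-plasma ratio.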

[2] = AUC in beagle dog at 3 mg/kg, po; type: ADME, organism-based, Canis lupus familiaris; set-up: dose 3 mg/kg, route oral; settings: plasma
Outline: (§2)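 Given orally as crystalline sodium salt; plasma AUC determined in Sprague Dawley rats (10 mpk), Cynomolgus monkeys (3 mpk) or Beagle dogs (3 mpk).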

[3] = Plasma protein binding in beagle dog; type: ADME, cell-free, Canis lupus familiaris; settings: read-out: PPB (converted)
[4] = Plasma protein binding in Sprague-Dawley rat; type: ADME, cell-free; settings: read-out: PPB (converted)
[5] = Volume of distribution at steady state in cynomolgus monkey; type: ADME, organism-based, Macaca fascicularis; settings: in vivo, read-out: Vdss
Outline: (§3)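 The compound was given as a crystalline sodium salt. Pharmacokinetics were studied in Sprague Dawley rats, Cynomolgus monkeys and Beagle dogs after oral (PO) and IV dosing. Oral exposure was read as AUC, and the oral dose was 3 mpk in monkeys and dogs. Volume of distribution was taken at steady state.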

[6] = Plasma protein binding in human; type: ADME, cell-free; settings: read-out: PPB (converted)
[7] = Half life in iv dosed cynomolgus monkey; type: ADME, organism-based, Macaca fascicularis; settings: in vivo
[8] = Oral bioavailability in Sprague-Dawley rat at 10 mg/kg; type: ADME, organism-based; settings: in vivo
[9] = AUC in Sprague-Dawley rat at 10 mg/kg, po; type: ADME, organism-based; set-up: dose 10 mg/kg, route oral; settings: plasma; outline: as §2
[10] = Plasma protein binding in cynomolgus monkey; type: ADME, cell-free, Macaca fascicularis; settings: read-out: PPB (converted)
[11] = Clearance in beagle dog; type: ADME, organism-based, Canis lupus familiaris; settings: in vivo
[12] = Volume of distribution at steady state in beagle dog; type: ADME, organism-based, Canis lupus familiaris; settings: in vivo, read-out: Vdss; outline: as §3
[13] = Half life in iv dosed Sprague-Dawley rat; type: ADME, organism-based; settings: in vivo
[14] = Volume of distribution at steady state in Sprague-Dawley rat; type: ADME, organism-based; settings: in vivo, read-out: Vdss; outline: as §3
[15] = Ratio of drug uptake in liver to plasma of Sprague-Dawley rat at 10 mg/kg, po; type: ADME, organism-based; set-up: dose 10 mg/kg, route oral; outline: as §1
[16] = Oral bioavailability in beagle dog at 3 mg/kg; type: ADME, organism-based, Canis lupus familiaris; settings: in vivo; outline: as §3
[17] = Clearance in cynomolgus monkey; type: ADME, organism-based, Macaca fascicularis; settings: in vivo
[18] = Oral bioavailability in cynomolgus monkey at 3 mg/kg; type: ADME, organism-based, Macaca fascicularis; settings: in vivo; outline: as §3
[19] = Half life in iv dosed beagle dog; type: ADME, organism-based, Canis lupus familiaris; settings: in vivo
[20] = Clearance in Sprague-Dawley rat; type: ADME, organism-based; settings: in vivo
[21] = AUC in cynomolgus monkey at 3 mg/kg, po; type: ADME, organism-based, Macaca fascicularis; set-up: dose 3 mg/kg, route oral; settings: plasma; outline: as §2

Cc1cc2c(-c3ccc[nH]c3=O)c(C(=O)[O-])n(Cc3cc4ccccc4nc3Cl)c2cc1F.[Na+]
Kp [1]: < 0.01
AUC [2]: 3.2 µM·h
fraction unbound [3]: 0.004
fraction unbound [4]: 0.002
Vd [5]: 1.2 L/kg
fraction unbound [6]: 0.003
half-life [7]: 5 h
bioavailability [8]: 14%
AUC [9]: 35 µM·h
fraction unbound [10]: 0.005
clearance [11]: 13 mL/min/kg
Vd [12]: 1.7 L/kg
half-life [13]: 7 h
Vd [14]: 0.3 L/kg
Kp [15]: 0.4
bioavailability [16]: 38%
clearance [17]: 3.5 mL/min/kg
bioavailability [18]: 38%
half-life [19]: 2 h
clearance [20]: 1.5 mL/min/kg
AUC [21]: 11.5 µM·h
